# Calls of active or inactive are those of the source. The calls are words filed in the database; no cut-off is given here.
# Tests used:
# [1] = system: HCT-116; test: Induction of cell cycle arrest in human HCT116 cells assessed as accumulation at S phase at 15 uM after 48 hrs by propidium iodide staining-based flow cytometric analysis in presence of RNase A (reference value: 16.2%); format: functional
# [2] = system: HCT-116; test: Induction of cell cycle arrest in human HCT116 cells assessed as accumulation at sub-G1 phase at 15 uM after 48 hrs by propidium iodide staining-based flow cytometric analysis in presence of RNase A (reference value: 6.5%); format: functional
# [3] = system: HCT-116; test: Induction of cell cycle arrest in human HCT116 cells assessed as accumulation at S phase at 30 uM after 48 hrs by propidium iodide staining-based flow cytometric analysis in presence of RNase A (reference value: 16.2%); format: functional
# [4] = system: HCT-116; test: Induction of apoptosis in human HCT116 cells assessed as late apoptotic cells at 7.5 uM after 48 hrs by annexin V-FITC/propidium iodide staining-based flow cytometric analysis (reference value: 5.2%); format: functional
# [5] = system: HCT-116; test: Induction of apoptosis in human HCT116 cells assessed as dead cells at 30 uM after 48 hrs by annexin V-FITC/propidium iodide staining-based flow cytometric analysis (reference value: 4.2%); format: functional
# [6] = system: HCT-116; test: Induction of apoptosis in human HCT116 cells assessed as late apoptotic cells at 30 uM after 48 hrs by annexin V-FITC/propidium iodide staining-based flow cytometric analysis (reference value: 7.2%); format: functional
# [7] = system: HCT-116; test: Induction of apoptosis in human HCT116 cells assessed as early apoptotic cells at 30 uM after 48 hrs by annexin V-FITC/propidium iodide staining-based flow cytometric analysis (reference value: 1.1%); format: functional
# [8] = system: HCT-116; test: Induction of apoptosis in human HCT116 cells assessed as viable cells at 30 uM after 48 hrs by annexin V-FITC/propidium iodide staining-based flow cytometric analysis in presence of NAC (reference value: 87.4%); format: functional; conditions: HCT-116, 48 h, read-out: Activity
# [9] = system: HCT-116; test: Induction of apoptosis in human HCT116 cells assessed as cleaved caspase 8 level at 30 uM up to 24 hrs by Western blot analysis; format: functional, cell-based
# [10] = system: HCT-116; test: Induction of apoptosis in human HCT116 cells assessed as cleaved PARP level at 30 uM up to 24 hrs by Western blot analysis; format: functional, cell-based
# [11] = system: Mus musculus; test: Toxicity in nude mouse at 5 to 10 mg/kg, ip administered 3 times per week measured on day 41; format: organism-based; conditions: in vivo
# Method in brief: (§1)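 Nude mice implanted s.c. in the flank with 2 × 10^6 HCT116 cells. Once tumors reached about 120 mm3, mice were randomized, six per group, to vehicle or compound at 5 or 10 mg/kg ip (200 μL) three times weekly; irinotecan 10 mg/kg ip once weekly as reference. Body weight recorded twice weekly to assess toxicity; study ended day 41.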
# [12] = system: Mus musculus; test: Toxicity in nude mouse assessed as change in body weight at 5 to 10 mg/kg, ip administered 3 times per week measured on day 41; format: organism-based; conditions: in vivo; method in brief: as §1
# [13] = Upregulation of phosphorylated ATM expression in human HCT116 cells at 1 hr by Western blot analysis; format: functional, cell-based; conditions: HCT-116
# [14] = Upregulation of MDM2 expression in p53-null human HCT116 cells at 7.5 to 30 uM after 24 hrs by Western blot analysis; format: functional, cell-based; conditions: HCT-116
# [15] = Antiproliferative activity against p53-null human HCT116 cells assessed as cell viability after 72 hrs by SRB assay; format: functional, cell-based; conditions: HCT-116, 72 h
# Method in brief: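 p53 wild-type and p53-null HCT116 cells in 96-well plates treated 72 h; SRB assay (TCA fix, SRB stain, Tris pH 10.0 solubilisation, A515); viability vs solvent control, IC50 by nonlinear regression.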
# [16] = system: HCT-116; test: Increase in p21 expression in human HCT116 cells after 24 hrs by western blot analysis; format: functional, cell-based
# Method in brief: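 HCT116 cells exposed 24 h in complete medium; lysed in RIPA buffer (pH 8.0), protein by BCA, equal loads run on 8–13% SDS-PAGE, PVDF transfer, blocked in 5% BSA/TBST, primary antibodies overnight at 4 °C, HRP secondaries 2 h RT, ECL detection; β-actin as loading control.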
# [17] = biological target: S-phase kinase-associated protein 1/2 (Homo sapiens) (UniProt Q13309+P63208); test: Inhibition of Skp2/Skp1 protein interaction in human HCT116 cells after 24 hrs by immunoprecipitation assay; format: cell-based; conditions: HCT-116
# Method in brief: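 Protein measured by Bradford. Equal protein incubated with Protein G sepharose and the capture antibody (anti-p53, anti-Cul-1 or anti-Skp2) overnight at 4 °C. Bead eluates boiled in Laemmli/2-mercaptoethanol and analysed by Western blot.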
# [18] = system: HCT-116; test: Induction of cell cycle arrest in human HCT116 cells assessed as accumulation at sub-G1 phase at 7.5 uM after 48 hrs by propidium iodide staining-based flow cytometric analysis in presence of RNase A (reference value: 6.5%); format: functional
# [19] = system: Mus musculus; test: Downregulation of Skp2 in human HCT116 cells xenografted in nude mouse at 5 to 10 mg/kg, ip administered 3 times per week measured on day 41 by Western blot analysis; format: functional, organism-based; conditions: HCT-116
# Method in brief: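 Excised frozen xenograft tumours homogenised in lysis buffer; protein by Bradford assay, then Western blotting for Skp2 with β-actin as control.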
# [20] = system: Mus musculus; test: Upregulation of p27 in human HCT116 cells xenografted in nude mouse at 5 to 10 mg/kg, ip administered 3 times per week measured on day 41 by H and E staining-based phase contrast microscopic analysis; format: functional, organism-based; conditions: HCT-116
# Method in brief: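 Tumors excised from the xenograft study (ip 5 or 10 mg/kg three times weekly, day 41) were formalin-fixed and paraffin-embedded. Sections were probed with antibody, detected by LSAB/HRP, counterstained with H&E and photographed under an inverted phase-contrast microscope.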
# [21] = system: Mus musculus; test: Downregulation of Skp2 in human HCT116 cells xenografted in nude mouse at 5 to 10 mg/kg, ip administered 3 times per week measured on day 41 by […]; format: functional, organism-based; conditions: HCT-116
# Method in brief: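 Formalin-fixed, paraffin-embedded xenograft sections (mice dosed ip three times weekly) probed with antibodies, detected by LSAB/HRP, counterstained with H&E, imaged by inverted phase-contrast microscopy.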
# [22] = Antiproliferative activity against human HCT15 cells after 24 to 72 hrs by SRB assay; format: functional, cell-based; conditions: HCT-15
# Method in brief: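 Cells grown in 96-well plates (RPMI 1640; MRC-5 in MEM, 10% FBS, antibiotics) with compound […]; fixed in 10% TCA 30 min at 4 °C, stained 0.4% SRB in 1% acetic acid 1 h, dye dissolved in 10 mM Tris pH 10.0, A515 read; viability as % of solvent control, IC50 by nonlinear regression; mean of three independent experiments.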
# [23] = system: HCT-116; test: Antiproliferative activity against human HCT116 cells after 5 to 40 uM by SRB assay; format: functional, cell-based; conditions: TDE = time-dependent effect
# [24] = system: HCT-116; test: Induction of cell cycle arrest in human HCT116 cells assessed as accumulation at G0/G1 phase at 7.5 uM after 24 hrs by propidium iodide staining-based flow cytometric analysis in presence of RNase A (reference value: 64.6%); format: functional
# [25] = system: HCT-116; test: Induction of cell cycle arrest in human HCT116 cells assessed as accumulation at G0/G1 phase at 15 uM after 24 hrs by propidium iodide staining-based flow cytometric analysis in presence of RNase A (reference value: 64.6%); format: functional
# Chain of S-phase kinase-associated protein 1/2 (Homo sapiens) (P63208 whole entry, looked up): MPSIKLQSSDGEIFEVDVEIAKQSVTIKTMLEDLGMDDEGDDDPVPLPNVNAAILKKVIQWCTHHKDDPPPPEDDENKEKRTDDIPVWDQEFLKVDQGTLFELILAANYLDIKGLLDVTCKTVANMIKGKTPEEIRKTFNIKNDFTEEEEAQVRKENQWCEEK
# Chain of S-phase kinase-associated protein 1/2 (Homo sapiens) (Q13309 whole entry, looked up): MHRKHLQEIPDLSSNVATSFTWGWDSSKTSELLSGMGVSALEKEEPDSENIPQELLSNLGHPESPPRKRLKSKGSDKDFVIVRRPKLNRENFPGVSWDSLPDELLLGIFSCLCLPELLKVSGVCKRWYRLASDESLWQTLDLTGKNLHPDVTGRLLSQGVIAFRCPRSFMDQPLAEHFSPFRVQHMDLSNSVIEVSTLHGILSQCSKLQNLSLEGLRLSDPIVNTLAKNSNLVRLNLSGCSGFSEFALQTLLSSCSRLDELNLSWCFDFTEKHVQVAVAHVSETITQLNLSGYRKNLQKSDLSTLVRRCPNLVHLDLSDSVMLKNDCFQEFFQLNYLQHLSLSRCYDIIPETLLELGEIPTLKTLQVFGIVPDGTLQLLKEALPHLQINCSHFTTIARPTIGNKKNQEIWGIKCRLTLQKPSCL
smiles,measurement,setting,value
O=C/C=C/c1ccc2c(c1)O[C@@H](CO)[C@H](c1ccc(O)c(O)c1)O2 [AMERICANIN A],Activity,[1],8.2%
same,Activity,[2],37.9%
same,Activity,[3],8.4%
same,Activity,[4],10.4%
same,Activity,[5],5.1%
same,Activity,[6],36.5%
same,Activity,[7],7%
same,viability at 30 µM,[8],73.2%
same,Activity,[9],Active
same,Activity,[10],Active
same,Activity,[11],Non-toxic
same,Activity,[12],Non-toxic
same,Activity,[13],Dose-dependent effect
same,Activity,[14],Active
same,IC50,[15],7.8 µM
same,Activity,[16],Dose-dependent effect
same,inhibition,[17],inactive
same,Activity,[18],7.6%
same,Activity,[19],Active
same,Activity,[20],Active
same,Activity,[21],Active
same,IC50,[22],12.5 µM
same,Activity,[23],tde
same,Activity,[24],55.4%
same,Activity,[25],47.5%

# From ChEMBL document CHEMBL3758106, “Antitumor Activity of Americanin A Isolated from the Seeds of Phytolacca americana by Regulating the ATM/ATR Signaling Pathway and the Skp2-p27 Axis in Human Colon Cancer Cells” (J Nat Prod, 2015)
